Results from ChEMBL document CHEMBL3120102, “Structure-based design, synthesis and biological evaluation of novel anthra[1,2-d]imidazole-6,11-dione homologues as potential antitumor agents” (2013).

Columns and labels:
Format in all cases: functional
[1] = Cytotoxicity against human Hs578T cells assessed as cell growth at 10 uM after 48 hrs by SRB assay; settings: Hs-578T, read-out: Activity
T47D = test: Cytotoxicity against human T47D cells assessed as growth inhibition after 48 hrs by SRB assay
Procedure, shortened: (§1)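 NCI 60-cell-line screen, two stages. Five-dose testing at […]. Cellular protein measured by sulforhodamine B colorimetry after 48 h drug exposure. A time-zero control and drug-free plates are used to derive GI50, TGI and LC50 from dose-response curves plotted as log10 concentration per cell line.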

MOLT-4 = test: Cytotoxicity against human MOLT4 cells assessed as growth inhibition after 48 hrs by SRB assay
Procedure, shortened: (§2)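 NCI 60-cell-line screen, five-dose stage: each cell line exposed for 48 h to five concentrations spanning five log steps; cellular protein measured by sulforhodamine B colorimetry. A time-zero cell control and plates without drug are used to derive GI50, TGI and LC50 from log-concentration dose-response curves.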

RXF 393 = test: Cytotoxicity against human RXF393 cells assessed as growth inhibition after 48 hrs by SRB assay; procedure, shortened: as §2
A498 = test: Cytotoxicity against human A498 cells assessed as growth inhibition after 48 hrs by SRB assay
Procedure, shortened: (§3)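 NCI 60-cell-line five-dose screen at […]. Drug exposure was 48 h, followed by sulforhodamine B protein staining. GI50, TGI and LC50 were calculated against a time-zero control and untreated plates, with dose–response curves plotted from log10 concentration.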

MDA-MB-435 = test: Cytotoxicity against human MDA-MB-435 cells assessed as growth inhibition after 48 hrs by SRB assay; procedure, shortened: as §2
SF-295 = test: Cytotoxicity against human SF295 cells assessed as growth inhibition after 48 hrs by SRB assay; procedure, shortened: as §2
SK-MEL-5 = test: Cytotoxicity against human SK-MEL-5 cells assessed as growth inhibition after 48 hrs by SRB assay; procedure, shortened: as §2
MCF7 = test: Cytotoxicity against human MCF7 cells assessed as growth inhibition after 48 hrs by SRB assay; procedure, shortened: as §2
OVCAR-4 = test: (§4) Cytotoxicity against human OVCAR4 cells assessed as growth inhibition after 48 hrs by SRB assay; procedure, shortened: as §2
[2] = as §4; settings: OVCAR-4, 48 h; procedure, shortened: as §2
HL-60(TB) = test: Cytotoxicity against human HL-60(TB) cells assessed as growth inhibition after 48 hrs by SRB assay
Procedure, shortened: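 NCI 60-cell panel five-concentration stage (0.01, 0.1, 1, 10, 100) in HL-60(TB). Cellular protein was measured by sulforhodamine B colorimetry after 48 h of exposure. A time-zero cell control and untreated plates allowed calculation of GI50, TGI and LC50. These were read from log10 concentration dose-response curves.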

A549 = test: Cytotoxicity against human A549 cells assessed as growth inhibition after 48 hrs by SRB assay; procedure, shortened: as §3
SK-MEL-28 = test: Cytotoxicity against human SK-MEL-28 cells assessed as growth inhibition after 48 hrs by SRB assay; procedure, shortened: as §2
IGROV-1 = test: Cytotoxicity against human IGROV1 cells assessed as growth inhibition after 48 hrs by SRB assay; procedure, shortened: as §3
NCI-H23 = test: Cytotoxicity against human NCI-H23 cells assessed as growth inhibition after 48 hrs by SRB assay; procedure, shortened: as §2
SR = test: Cytotoxicity against human SR cells assessed as growth inhibition after 48 hrs by SRB assay; procedure, shortened: as §1
HCC 2998 = test: Cytotoxicity against human HCC2998 cells assessed as growth inhibition after 48 hrs by SRB assay; procedure, shortened: as §3
HCT-15 = test: Cytotoxicity against human HCT15 cells assessed as growth inhibition after 48 hrs by SRB assay; procedure, shortened: as §3
MDA-MB-468 = test: Cytotoxicity against human MDA-MB-468 cells assessed as growth inhibition after 48 hrs by SRB assay; procedure, shortened: as §2
K562 = test: Cytotoxicity against human K562 cells assessed as growth inhibition after 48 hrs by SRB assay; procedure, shortened: as §3
KM12 = test: Cytotoxicity against human KM12 cells assessed as growth inhibition after 48 hrs by SRB assay; procedure, shortened: as §3
PC-3 = test: Cytotoxicity against human PC3 cells assessed as growth inhibition after 48 hrs by SRB assay; procedure, shortened: as §2
SN12C = test: Cytotoxicity against human SN12C cells assessed as growth inhibition after 48 hrs by SRB assay; procedure, shortened: as §1
MDA-MB-231 = test: Cytotoxicity against human MDA-MB-231 cells assessed as growth inhibition after 48 hrs by SRB assay; procedure, shortened: as §2
786-0 = test: Cytotoxicity against human 786-0 cells assessed as growth inhibition after 48 hrs by SRB assay; procedure, shortened: as §3
SNB-19 = test: Cytotoxicity against human SNB19 cells assessed as growth inhibition after 48 hrs by SRB assay; procedure, shortened: as §1

Molecule `O=C1c2ccccc2C(=O)c2c1ccc1[nH]c(=S)[nH]c21` has a growth at 10 µM [1] of 104%.
`O=C1c2ccccc2C(=O)c2c1ccc1nc(SCCN3CCCC3)[nH]c21` showed a GI50 (T47D) of 17.5 µM, an LC50 (T47D) of 92.8 µM and a TGI (T47D) of 40.3 µM. The “growth inhibition (GI)” value (T47D) was “Dose-dependent effect”, the “growth inhibition (GI)” value (MOLT-4) was “Dose-dependent effect” and the GI50 (MOLT-4; MOLT-4, 48 h) was 1.51 µM. For the same molecule, the LC50 (50% lethal concentration) (MOLT-4; MOLT-4, 48 h) was 19.1 µM, the TGI (MOLT-4; MOLT-4, 48 h) was 4.29 µM and the “growth inhibition (GI)” value (RXF 393) was “Dose-dependent effect”. For the same molecule, the GI50 (RXF 393; RXF 393, 48 h) was 3.08 µM, the TGI (RXF 393; RXF 393, 48 h) was 16.3 µM and the CC50 (RXF 393; RXF 393, 48 h, read-out: LC50 (the source's name)) was 48.5 µM. The “growth inhibition (GI)” value (A498) was “Dose-dependent effect”, the GI50 (A498; A498, 48 h) was 5.82 µM and the TGI (A498; A498, 48 h) was 21.3 µM. For the same molecule, the CC50 (A498; A498, 48 h, read-out: LC50 (the source's name)) was 49.4 µM, the “growth inhibition (GI)” value (MDA-MB-435) was “Dose-dependent effect” and the GI50 (MDA-MB-435; MDA-MB-435, 48 h) was 4.18 µM. For the same molecule, the LC50 (MDA-MB-435; MDA-MB-435, 48 h) was 43.9 µM, the TGI (MDA-MB-435; MDA-MB-435, 48 h) was 16.2 µM and the “growth inhibition (GI)” value (SF-295) was “Dose-dependent effect”. It also gave a GI50 (SF-295; SF-295, 48 h) of 14.2 µM, an LC50 (SF-295; SF-295, 48 h) of 60.9 µM and a TGI (SF-295; SF-295, 48 h) of 29.4 µM. For the same molecule, the “growth inhibition (GI)” value (SK-MEL-5) was “Dose-dependent effect”, the GI50 (SK-MEL-5; SK-MEL-5, 48 h) was 12.9 µM and the LC50 (concentration killing 50% of cells relative to time zero) (SK-MEL-5; SK-MEL-5, 48 h) was 54.8 µM. For the same molecule, the TGI (SK-MEL-5; SK-MEL-5, 48 h) was 26.6 µM, the “growth inhibition (GI)” value (MCF7) was “Dose-dependent effect” and the GI50 (MCF7; MCF7, 48 h) was 1.74 µM. For the same molecule, the LC50 (concentration killing 50% of cells) (MCF7; MCF7, 48 h) was 45.6 µM, the TGI (MCF7; MCF7, 48 h) was 7.52 µM and the “growth inhibition (GI)” value (OVCAR-4) was “Dose-dependent effect”. For the same molecule, the GI50 [2] was 1.89 µM, the LC50 (concentration killing 50% of cells) [2] was 38.9 µM and the TGI [2] was 7.34 µM. For the same molecule, the “growth inhibition (GI)” value (HL-60(TB)) was “Dose-dependent effect”, the GI50 (HL-60(TB); HL-60, 48 h) was 1.13 µM and the LC50 (HL-60(TB); HL-60, 48 h) was 57.6 µM. The TGI (HL-60(TB); HL-60, 48 h) was 11.9 µM, the “growth inhibition (GI)” value (A549) was “Dose-dependent effect” and the GI50 (A549; A549, 48 h) was 3.8 µM. The TGI (A549; A549, 48 h) was 15 µM, the “growth inhibition (GI)” value (SK-MEL-28) was “Dose-dependent effect” and the GI50 (SK-MEL-28; SK-MEL-28, 48 h) was 2.2 µM. The LC50 (SK-MEL-28; SK-MEL-28, 48 h) was 9.08 µM, the TGI (SK-MEL-28; SK-MEL-28, 48 h) was 4.47 µM and the “growth inhibition (GI)” value (IGROV-1) was “Dose-dependent effect”. It also gave a GI50 (IGROV-1; IGROV-1, 48 h) of 0.56 µM, an LC50 (IGROV-1; IGROV-1, 48 h) of 22.4 µM and a TGI (IGROV-1; IGROV-1, 48 h) of 3.39 µM. For the same molecule, the “growth inhibition (GI)” value (NCI-H23) was “Dose-dependent effect”, the TGI (NCI-H23; NCI-H23, 48 h) was 25.7 µM and the GI50 (SR) was 1.48 µM. For the same molecule, the LC50 (50% lethal concentration) (SR) was 86.3 µM, the TGI (SR) was 4.19 µM and the “growth inhibition (GI)” value (SR) was “Dose-dependent effect”. For the same molecule, the “growth inhibition (GI)” value (HCC 2998) was “Dose-dependent effect”, the GI50 (HCC 2998; HCC 2998, 48 h) was 4.91 µM and the TGI (HCC 2998; HCC 2998, 48 h) was 18.5 µM. The CC50 (HCC 2998; HCC 2998, 48 h, read-out: LC50 (the source's name)) was 46 µM, the “growth inhibition (GI)” value (HCT-15) was “Dose-dependent effect” and the GI50 (HCT-15; HCT-15, 48 h) was 1.62 µM. For the same molecule, the LC50 (concentration killing 50% of cells) (HCT-15; HCT-15, 48 h) was 34.7 µM, the TGI (HCT-15; HCT-15, 48 h) was 10.3 µM and the “growth inhibition (GI)” value (MDA-MB-468) was “Dose-dependent effect”. It also gave a GI50 (MDA-MB-468; MDA-MB-468, 48 h) of 1.33 µM, an LC50 (MDA-MB-468; MDA-MB-468, 48 h) of 7.05 µM and a TGI (MDA-MB-468; MDA-MB-468, 48 h) of 3.06 µM. The “growth inhibition (GI)” value (K562) was “Dose-dependent effect”, the GI50 (K562; K562, 48 h) was 1.7 µM and the TGI (K562; K562, 48 h) was 5.2 µM. The CC50 (K562; K562, 48 h, read-out: LC50 (the source's name)) was 72 µM, the “growth inhibition (GI)” value (KM12) was “Dose-dependent effect” and the GI50 (KM12; KM12, 48 h) was 2.32 µM. The TGI (KM12; KM12, 48 h) was 6.16 µM, the CC50 (KM12; KM12, 48 h, read-out: LC50 (the source's name)) was 24.4 µM and the “growth inhibition (GI)” value (PC-3) was “Dose-dependent effect”. The GI50 (PC-3; PC-3, 48 h) was 2.57 µM, the LC50 (PC-3; PC-3, 48 h) was 43.4 µM and the TGI (PC-3; PC-3, 48 h) was 11 µM. For the same molecule, the GI50 (SN12C) was 5.96 µM, the TGI (SN12C) was 19.6 µM and the “growth inhibition (GI)” value (SN12C) was “Dose-dependent effect”. The CC50 (SN12C; read-out: LC50 (the source's name)) was 46.1 µM, the “growth inhibition (GI)” value (MDA-MB-231) was “Dose-dependent effect” and the GI50 (MDA-MB-231; MDA-MB-231, 48 h) was 4.46 µM. For the same molecule, the LC50 (MDA-MB-231; MDA-MB-231, 48 h) was 43.9 µM, the TGI (MDA-MB-231; MDA-MB-231, 48 h) was 16.2 µM and the “growth inhibition (GI)” value (786-0) was “Dose-dependent effect”. For the same molecule, the GI50 (786-0; 786-0, 48 h) was 11.7 µM, the LC50 (concentration causing 50% net cell kill) (786-0; 786-0, 48 h) was 54.7 µM and the TGI (786-0; 786-0, 48 h) was 25.3 µM. For the same molecule, the “growth inhibition (GI)” value (SNB-19) was “Dose-dependent effect”, the GI50 (SNB-19; SNB-19, 48 h) was 17.1 µM and the LC50 (SNB-19; SNB-19, 48 h) was 59.7 µM. It also gave a TGI (SNB-19; SNB-19, 48 h) of 31.9 µM.
